Assay results from ChEMBL document CHEMBL4422612, “Small Molecule Inhibitor that Stabilizes the Autoinhibited Conformation of the Oncogenic Tyrosine Phosphatase SHP2” (J Med Chem, 2019).

How the values were obtained:
[1] = target: T1, Tyrosine-protein phosphatase non-receptor type 11 (Homo sapiens, UniProt Q06124); assay: Inhibition of wild type recombinant human SHP2 using H-Glu-Phe-pTyr-Ala-Glu-Val-Gly-Arg-Ser-Pro-Pro-Asp-Pro-Ala-Lys as substrate preincubated for 30 mins followed by substrate addition and measured after 30 mins by Malachite Green-reagent based assay
T1 sequence (Q06124 whole entry): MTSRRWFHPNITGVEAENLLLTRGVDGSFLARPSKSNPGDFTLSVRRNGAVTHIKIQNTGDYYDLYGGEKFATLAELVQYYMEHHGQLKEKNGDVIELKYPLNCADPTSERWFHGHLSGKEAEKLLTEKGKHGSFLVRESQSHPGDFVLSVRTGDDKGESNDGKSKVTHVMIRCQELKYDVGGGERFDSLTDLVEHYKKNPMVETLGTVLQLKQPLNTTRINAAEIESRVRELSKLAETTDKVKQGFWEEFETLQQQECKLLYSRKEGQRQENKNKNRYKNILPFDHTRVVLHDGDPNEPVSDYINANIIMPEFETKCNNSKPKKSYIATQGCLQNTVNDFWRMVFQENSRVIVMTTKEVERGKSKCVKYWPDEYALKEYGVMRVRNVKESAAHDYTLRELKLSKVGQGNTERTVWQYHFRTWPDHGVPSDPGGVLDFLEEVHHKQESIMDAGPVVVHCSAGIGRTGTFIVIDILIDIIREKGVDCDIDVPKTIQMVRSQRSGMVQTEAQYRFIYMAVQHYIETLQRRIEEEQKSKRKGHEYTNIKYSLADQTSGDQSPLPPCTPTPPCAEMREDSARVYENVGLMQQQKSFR
How it was run: (§1)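 Full-length SHP2 or SHP1 (0.1 µg) preincubated with compound 30 min at room temperature in 25 mM Tris-HCl pH 7.4, 50 mM NaCl, 5 mM DTT, 2.5 mM EDTA. Phospho-peptide substrate added to 50 µM final; 30 min at 30 °C. Released phosphate read by Malachite Green at OD620. IC50 from six concentrations; three experiments.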

[2] = target: Tyrosine-protein phosphatase non-receptor type 6 (Homo sapiens, UniProt P29350); assay: Inhibition of wild type recombinant human SHP1 using H-Glu-Phe-pTyr-Ala-Glu-Val-Gly-Arg-Ser-Pro-Pro-Asp-Pro-Ala-Lys as substrate preincubated for 30 mins followed by substrate addition and measured after 30 mins by Malachite Green-reagent based assay; how it was run: as §1
Tyrosine-protein phosphatase non-receptor type 6, sequence (P29350 whole entry): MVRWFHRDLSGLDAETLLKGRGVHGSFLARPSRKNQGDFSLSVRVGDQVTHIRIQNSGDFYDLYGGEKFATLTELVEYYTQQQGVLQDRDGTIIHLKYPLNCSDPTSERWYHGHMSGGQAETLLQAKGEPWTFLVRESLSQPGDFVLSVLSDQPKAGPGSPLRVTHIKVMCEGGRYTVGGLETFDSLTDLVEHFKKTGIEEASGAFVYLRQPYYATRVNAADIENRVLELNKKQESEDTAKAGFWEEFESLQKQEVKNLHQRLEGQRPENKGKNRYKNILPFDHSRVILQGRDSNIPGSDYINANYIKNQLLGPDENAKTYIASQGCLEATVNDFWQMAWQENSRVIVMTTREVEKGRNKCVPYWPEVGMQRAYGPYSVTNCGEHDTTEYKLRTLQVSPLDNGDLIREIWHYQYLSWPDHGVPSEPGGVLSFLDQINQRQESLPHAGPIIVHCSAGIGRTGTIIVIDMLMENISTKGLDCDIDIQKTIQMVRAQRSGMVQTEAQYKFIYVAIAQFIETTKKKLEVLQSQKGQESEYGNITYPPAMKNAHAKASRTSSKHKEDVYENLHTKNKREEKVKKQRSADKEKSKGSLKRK

[3] = target: T1, Tyrosine-protein phosphatase non-receptor type 11; assay: Binding affinity to full length wild type His-tagged SHP2 (unknown origin) by MST assay
How it was run: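 His-tagged SHP2 (200 nM) in 50 mM Tris-HCl pH 8.0, 10 mM NaCl, 0.005% Tween 20, labelled with red-tris-NTA dye. Mixed 1:1 with a 15-step 2-fold dilution series from 600 µM made in PBS/0.005% Tween 20. MST run at 50% power with red filter; one-site fit gives Kd. Mean ± SD of three experiments.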

MEF = assay: Growth inhibition of PTPN11-depleted MEF at 6 uM after 24 to 72 hrs by cell proliferation-based assay; details: mouse
How it was run: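 Ptpn11 fl/fl and Ptpn11 +/+ MEFs, both Ade-Cre+, infected with adeno-Cre, then given 6 µM compound or DMSO. Growth measured at 24, 48 and 72 h by One Solution proliferation assay. SHP2 loss confirmed by immunoblot. Triplicates from one of three experiments.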

NCI-H661 [4] = assay: Induction of apoptosis in human NCI-H661 cells assessed as viable cells at 10 uM after 24 hrs by Annexin V/FITC-staining based FACS analysis (reference value: 86.9%); format: functional; details: NCI-H661, 24 h, read-out: Activity
NCI-H661 [5] = assay: Induction of apoptosis in human NCI-H661 cells assessed as early apoptotic cells at 10 uM after 24 hrs by Annexin V/FITC-staining based FACS analysis (reference value: 5%); format: functional
NCI-H661 [6] = assay: Induction of apoptosis in human NCI-H661 cells assessed as late apoptotic cells at 10 uM after 24 hrs by Annexin V/FITC-staining based FACS analysis (reference value: 3.5%); format: functional
NCI-H661 [7] = assay: Induction of apoptosis in human NCI-H661 cells assessed as necrotic cells at 10 uM after 24 hrs by Annexin V/FITC-staining based FACS analysis (reference value: 4.6%); format: functional
NCI-H661 [8] = assay: Induction of apoptosis in human NCI-H661 cells assessed as viable cells at 20 uM after 24 hrs by Annexin V/FITC-staining based FACS analysis (reference value: 86.9%); format: functional; details: NCI-H661, 24 h, read-out: Activity
NCI-H661 [9] = assay: Induction of apoptosis in human NCI-H661 cells assessed as early apoptotic cells at 20 uM after 24 hrs by Annexin V/FITC-staining based FACS analysis (reference value: 5%); format: functional
NCI-H661 [10] = assay: Induction of apoptosis in human NCI-H661 cells assessed as late apoptotic cells at 20 uM after 24 hrs by Annexin V/FITC-staining based FACS analysis (reference value: 3.5%); format: functional
NCI-H661 [11] = assay: Induction of apoptosis in human NCI-H661 cells assessed as necrotic cells at 20 uM after 24 hrs by Annexin V/FITC-staining based FACS analysis (reference value: 4.6%); format: functional
[12] = target: T1, Tyrosine-protein phosphatase non-receptor type 11; assay: Inhibition of recombinant full length human GST-tagged SHP2 PTP domain using phospho-peptide as substrate pre-incubated for 30 mins before substrate addition and measured after 30 mins
[13] = target: Tyrosine-protein phosphatase non-receptor type 11 (Homo sapiens, UniProt Q06124, E76K); assay: Inhibition of recombinant full length human GST-tagged SHP2 E76K mutant using phospho-peptide as substrate pre-incubated for 30 mins before substrate addition and measured after 30 mins
Tyrosine-protein phosphatase non-receptor type 11 (Homo sapiens, UniProt Q06124, E76K), sequence (Q06124 as listed by the source E76K): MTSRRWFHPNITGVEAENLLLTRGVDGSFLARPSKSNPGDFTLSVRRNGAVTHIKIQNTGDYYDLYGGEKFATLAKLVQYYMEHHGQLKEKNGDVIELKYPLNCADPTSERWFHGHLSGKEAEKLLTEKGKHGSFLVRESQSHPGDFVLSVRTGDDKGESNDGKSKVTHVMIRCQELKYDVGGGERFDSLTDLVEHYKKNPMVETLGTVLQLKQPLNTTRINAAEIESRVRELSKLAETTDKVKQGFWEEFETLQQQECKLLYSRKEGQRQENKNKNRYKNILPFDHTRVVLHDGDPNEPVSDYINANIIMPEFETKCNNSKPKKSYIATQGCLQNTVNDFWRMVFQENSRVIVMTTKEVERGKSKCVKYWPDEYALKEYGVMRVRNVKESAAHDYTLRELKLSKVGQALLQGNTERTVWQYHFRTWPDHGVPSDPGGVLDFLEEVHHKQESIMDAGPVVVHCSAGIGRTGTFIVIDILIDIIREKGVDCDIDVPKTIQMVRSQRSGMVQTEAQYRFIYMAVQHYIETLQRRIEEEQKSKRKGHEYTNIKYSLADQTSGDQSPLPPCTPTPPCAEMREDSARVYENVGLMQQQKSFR

## CCOc1cc(O)c(C(=O)/C=C/c2ccc(Cl)cc2Cl)cc1CN1CCC=C(n2c(=O)[nH]c3ccccc32)C1
[1]
  IC50: 9.8 µM
[2]
  IC50: 72.7 µM
[3]
  Kd: 69 µM
MEF
  Activity: Non-Toxic
NCI-H661 [4]
  viability at 10 µM: 76.8%
NCI-H661 [5]
  Activity: 9.7%
NCI-H661 [6]
  Activity: 7.3%
NCI-H661 [7]
  Activity: 6.2%
NCI-H661 [8]
  viability at 20 µM: 57.6%
NCI-H661 [9]
  Activity: 12.6%
NCI-H661 [10]
  Activity: 21%
NCI-H661 [11]
  Activity: 8.9%
[12]
  IC50: 20.9 µM
[13]
  IC50: 7.67 µM
